Reference: PubChem BioAssay
Calls of active or inactive are those of the source.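 Rule for the calls, unless noted: active = viability at or below 30% in both replicate assays; inconclusive = viability at or below 30% in just one of the two assays; inactive = the rest.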

Legend:
[1] = Her2 expression decrease, cell viability multiplex – SKBR3 breast tumor cells, AlphaScreen, ATP viability, primary screen (AID 461;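 active = Her2 level under about 52% in both replicate screens, with viability over 70% of control, limit read from the data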;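 for Her2 level: lower value means less Her2 protein in the cells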;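 for viability: percent of carrier control wells set as 100% viability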); settings: SKBR3 Her2 protein level, 18-24 h, measured here: SKBR3 viability, ATP luminescence, at 10 µM
[2] = biological target: Receptor tyrosine-protein kinase erbB-2 (Homo sapiens) (UniProt P04626); test: as above; settings: 18-24 h, at 10 µM, stronger effect = lower value
[3] = reduced viability of SK-BR-3 breast cancer cells – cell-based, 24 h, human, pilot screen (AID 572;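 active = viability at or below 10% of carrier control in both of two separate runs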;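 note: compound exposure lasted between 18 and 24 h rather than exactly 24 h; 100% = carrier-treated control wells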); settings: SK-BR-3 viability, CellTiter-Glo luminescence, at 10 µM, stronger effect = lower value
[4] = HUVEC growth inhibition – cell-based, human, primary screen (AID 575); settings: HUVEC proliferation, CellTiter-Glo luminescence, 72 h; at 10 µM; stronger effect = lower value;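 note: 100% = median of untreated cell wells with 0.1% DMSO on each plate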
How it was run: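 Timing: 72 h treatment at 37 °C; material: HUVEC primary cells; technique: CellTiter-Glo luminescence measuring cellular ATP; controls: vehicle and MePR control wells; measure: percent of median DMSO-control luminescence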

[5] = H69AR cell proliferation blockers – human, duplicate replicates, primary screen (AID 580;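 active = viability at or under a set limit in both replicates, limit being median viability minus 3 SD, cut at about 48% in these data, passing the limit was not always enough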;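 note: 100% = mean luminescence of untreated wells and 0% = no signal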); settings: H69AR lung tumor cells viability, ATP luminescence, 72 h; at 10 µM; stronger effect = lower value
[6] = MRP1 drug-resistance reversers in H69AR cells – cell-based, doxorubicin co-treatment, pilot screen (AID 601;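 active = viability loss from added drug above about 55%, and viability with drug at most 40%, in both replicates, limit read from the data, passing the limit was not always enough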); settings: CellTiter-Glo, 72 h, at 10 µM; for differential viability (reversal): stronger effect = higher value
[7] = yeast transport mutant growth inhibition pilot in 384-well plates, post-Golgi transport modulator project (AID 636; in the data active = inhibition above about 31%); settings: absorbance 615 nm, about 18 h, stronger effect = higher value
[8] = growth suppression of yeast trafficking mutant, preliminary HTS, modulators of trafficking downstream of Golgi apparatus project, 1536-format plate, OD 615 nm (AID 637; in the data active = inhibition above about 30%); settings: yeast transport mutant growth, absorbance 615 nm, 18 h; stronger effect = higher value
[9] = H69AR cells + 2 uM doxorubicin, measured here: viability with 2 uM doxorubicin, stronger effect = lower value
[10] = H69AR cells, compound alone cytotoxicity

Receptor tyrosine-protein kinase erbB-2 (Homo sapiens), sequence (P04626 whole entry, looked up): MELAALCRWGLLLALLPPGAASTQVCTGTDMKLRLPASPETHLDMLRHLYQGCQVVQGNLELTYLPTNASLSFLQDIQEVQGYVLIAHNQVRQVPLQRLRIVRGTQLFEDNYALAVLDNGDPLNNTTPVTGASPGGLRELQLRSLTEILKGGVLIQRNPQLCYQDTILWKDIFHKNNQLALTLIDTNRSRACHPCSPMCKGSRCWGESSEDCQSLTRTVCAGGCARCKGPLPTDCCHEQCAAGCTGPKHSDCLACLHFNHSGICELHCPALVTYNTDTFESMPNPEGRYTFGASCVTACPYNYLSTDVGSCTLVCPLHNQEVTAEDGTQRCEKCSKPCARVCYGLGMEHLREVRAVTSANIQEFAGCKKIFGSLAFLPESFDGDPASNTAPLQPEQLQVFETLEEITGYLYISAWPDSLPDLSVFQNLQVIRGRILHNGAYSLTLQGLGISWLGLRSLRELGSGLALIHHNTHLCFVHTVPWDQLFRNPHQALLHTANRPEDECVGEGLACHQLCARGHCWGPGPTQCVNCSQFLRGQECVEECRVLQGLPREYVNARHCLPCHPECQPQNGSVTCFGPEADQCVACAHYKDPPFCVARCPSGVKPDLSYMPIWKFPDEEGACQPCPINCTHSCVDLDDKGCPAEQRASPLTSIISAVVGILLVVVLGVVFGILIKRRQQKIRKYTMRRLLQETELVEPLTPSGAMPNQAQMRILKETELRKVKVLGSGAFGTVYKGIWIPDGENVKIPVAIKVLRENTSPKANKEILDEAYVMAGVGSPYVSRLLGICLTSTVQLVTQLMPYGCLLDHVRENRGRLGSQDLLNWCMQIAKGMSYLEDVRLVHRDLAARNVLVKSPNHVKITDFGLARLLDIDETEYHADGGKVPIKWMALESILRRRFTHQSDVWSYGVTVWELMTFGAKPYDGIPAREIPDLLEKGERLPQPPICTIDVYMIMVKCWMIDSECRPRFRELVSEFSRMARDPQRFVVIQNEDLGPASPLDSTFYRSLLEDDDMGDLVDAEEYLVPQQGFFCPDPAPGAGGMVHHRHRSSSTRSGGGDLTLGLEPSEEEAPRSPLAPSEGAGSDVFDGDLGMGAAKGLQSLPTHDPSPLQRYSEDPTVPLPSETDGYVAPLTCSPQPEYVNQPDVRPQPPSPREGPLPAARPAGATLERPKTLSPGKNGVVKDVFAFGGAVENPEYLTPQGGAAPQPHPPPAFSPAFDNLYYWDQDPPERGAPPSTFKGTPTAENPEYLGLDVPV

With `Cc1ccc(N=C2NC(=O)CS2)c(C)c1` the viability [1] was 71%, the Her2 level [2] was 91% (inactive) and the viability [3] was 71% (inactive). For the same molecule, the viability [4] was 89.7% (inactive), the viability [5] was 102% (inactive) and the differential viability (reversal) ([6]; H69AR cells + 2 uM doxorubicin) was 5.32% (inactive). The viability [6, 9] was 96.7%, the viability [6, 10] was 102% and the inhibition [7] was -5% (inactive). The inhibition [8] was 5.57% (inactive).
For `O=C1c2oc3ccccc3c(=O)c2C(c2ccccn2)N1Cc1ccccc1` (stereo not given), the viability [1] was 91.5%, the Her2 level [2] was 110% (inactive) and the viability [3] was 91.5% (inactive). For the same molecule, the viability [4] was 95.6% (inactive), the viability [5] was 104% (inactive) and the differential viability (reversal) ([6]; H69AR cells + 2 uM doxorubicin) was 9.52% (inactive). The viability [6, 9] was 94.7%, the viability [6, 10] was 104% and the inhibition [7] was 1.07% (inactive). For the same molecule, the inhibition [8] was -8.87% (inactive).
With `COc1ccc(CC(=O)N2CCOCC2)cc1OC` the viability [1] was 97.5%, the Her2 level [2] was 99% (inactive) and the viability [3] was 97.5% (inactive). For the same molecule, the viability [4] was 102% (inactive), the viability [5] was 91.9% (inactive) and the differential viability (reversal) ([6]; H69AR cells + 2 uM doxorubicin) was -2.21% (inactive). For the same molecule, the viability [6, 9] was 94.2%, the viability [6, 10] was 91.9% and the inhibition [7] was 0.13% (inactive). The inhibition [8] was 3.28% (inactive).
In the case of `Cc1ccccc1C1CC(c2ccccc2)Nc2ncnn21` (stereo not given), the viability [1] is reported as 90%, the Her2 level [2] is reported as 87.5% (inactive) and the viability [3] is reported as 90% (inactive). For the same molecule, the viability [4] was 94.8% (inactive), the viability [5] was 64.2% (inactive) and the differential viability (reversal) ([6]; H69AR cells + 2 uM doxorubicin) was -31.1% (inactive). The viability [6, 9] was 95.3%, the viability [6, 10] was 64.2% and the inhibition [7] was 1.47% (inactive). The inhibition [8] was -6.39% (inactive).
In the case of `CC(CN1CCN(C)CC1)OC(=O)c1ccc(Cl)cc1Cl` (stereo not given), the viability [1] is reported as 127%, the Her2 level [2] is reported as 90.5% (inactive) and the viability [3] is reported as 127% (inactive). The viability [4] was 88.6% (inactive), the viability [5] was 102% (inactive) and the differential viability (reversal) ([6]; H69AR cells + 2 uM doxorubicin) was 14% (inactive). The viability [6, 9] was 88.2%, the viability [6, 10] was 102% and the inhibition [7] was -4.53% (inactive). The inhibition [8] was 10% (inactive).
For `CC1(C)OC(=O)C(=CNc2ccccc2F)C(=O)O1`, the viability [1] was 102%, the Her2 level [2] was 83.5% (inactive) and the viability [3] was 102% (inactive). The viability [4] was 97.6% (inactive), the viability [5] was 91.2% (inactive) and the differential viability (reversal) ([6]; H69AR cells + 2 uM doxorubicin) was -1.11% (inactive). For the same molecule, the viability [6, 9] was 92.4%, the viability [6, 10] was 91.2% and the inhibition [7] was -2.99% (inactive). For the same molecule, the inhibition [8] was 2.06% (inactive).
In the case of `Cc1ccc(C(=O)Nc2nc3c(s2)CCCC3)o1`, the viability [1] is reported as 104%, the Her2 level [2] is reported as 72% (inactive) and the viability [3] is reported as 104% (inactive). The viability [4] was 60.9% (inactive), the viability [5] was 73.3% (inactive) and the differential viability (reversal) ([6]; H69AR cells + 2 uM doxorubicin) was -5.85% (inactive). The viability [6, 9] was 79.1%, the viability [6, 10] was 73.3% and the inhibition [7] was -1.71% (inactive). For the same molecule, the inhibition [8] was 16.6% (inactive).
For `COCc1cc(C)c2c(N)c(C#N)sc2n1`, the viability [1] was 88%, the Her2 level [2] was 100% (inactive) and the viability [3] was 88% (inactive). The viability [4] was 91.5% (inactive), the viability [5] was 99.6% (inactive) and the differential viability (reversal) ([6]; H69AR cells + 2 uM doxorubicin) was 15.3% (inactive). The viability [6, 9] was 84.3%, the viability [6, 10] was 99.6% and the inhibition [7] was -1.32% (inactive). For the same molecule, the inhibition [8] was -2.55% (inactive).
With `O=C(CNS(=O)(=O)c1ccc(Br)s1)N1CCCC1` the viability [1] was 118%, the Her2 level [2] was 115% (inactive) and the viability [3] was 118% (inactive). For the same molecule, the viability [4] was 98.7% (inactive), the viability [5] was 99.9% (inactive) and the differential viability (reversal) ([6]; H69AR cells + 2 uM doxorubicin) was 9.79% (inactive). For the same molecule, the viability [6, 9] was 90.1%, the viability [6, 10] was 99.9% and the inhibition [7] was -2.11% (inactive). For the same molecule, the inhibition [8] was 6.89% (inactive).
With `O=S(=O)(c1ccc2ccccc2c1)N(CC(O)CN1CCOCC1)c1ccccc1` (stereo not given) the viability [1] was 87%, the Her2 level [2] was 75.5% (inactive) and the viability [3] was 87% (inactive). The viability [4] was 83.9% (inactive), the viability [5] was 100% (inactive) and the differential viability (reversal) ([6]; H69AR cells + 2 uM doxorubicin) was 19% (inactive). The viability [6, 9] was 81%, the viability [6, 10] was 100% and the inhibition [7] was -5.87% (inactive). For the same molecule, the inhibition [8] was -1.13% (inactive).
For `CCC(C(=O)O)n1c(C(F)(F)F)nc2ccccc21` (stereo not given), the viability [1] was 105%, the Her2 level [2] was 116% (inactive) and the viability [3] was 105% (inactive). For the same molecule, the viability [4] was 105% (inactive), the viability [5] was 103% (inactive) and the differential viability (reversal) ([6]; H69AR cells + 2 uM doxorubicin) was 3.27% (inactive). The viability [6, 9] was 99.3%, the viability [6, 10] was 103% and the inhibition [7] was -5.62% (inactive). For the same molecule, the inhibition [8] was 0% (inactive).
With `CCCCOC(=O)CNc1nnc(SCC(=O)OCC)[nH]c1=O` the viability [1] was 114%, the Her2 level [2] was 87% (inactive) and the viability [3] was 114% (inactive). For the same molecule, the viability [4] was 74.8% (inactive), the viability [5] was 98.6% (inactive) and the differential viability (reversal) ([6]; H69AR cells + 2 uM doxorubicin) was 11.7% (inactive). For the same molecule, the viability [6, 9] was 86.9%, the viability [6, 10] was 98.6% and the inhibition [7] was -0.91% (inactive). The inhibition [8] was -3.81% (inactive).
With `COCCn1c(=O)[nH]c2cc(C(=O)NCc3cccnc3)ccc2c1=O` the viability [1] was 89.5%, the Her2 level [2] was 88.5% (inactive) and the viability [3] was 89.5% (inactive). The viability [4] was 107% (inactive), the viability [5] was 97.9% (inactive) and the differential viability (reversal) ([6]; H69AR cells + 2 uM doxorubicin) was 4.27% (inactive). For the same molecule, the viability [6, 9] was 93.6%, the viability [6, 10] was 97.9% and the inhibition [7] was -7.57% (inactive). For the same molecule, the inhibition [8] was 1.17% (inactive).
In the case of `CC1CCC(C(=O)NC(C(=O)NCCN2CCC(C)CC2)C(C)C)CC1` (stereo not given), the viability [1] is reported as 126%, the Her2 level [2] is reported as 107% (inactive) and the viability [3] is reported as 126% (inactive). For the same molecule, the viability [4] was 87.6% (inactive), the viability [5] was 81.3% (inactive) and the differential viability (reversal) ([6]; H69AR cells + 2 uM doxorubicin) was -6.62% (inactive). The viability [6, 9] was 87.9%, the viability [6, 10] was 81.3% and the inhibition [7] was -1.04% (inactive). The inhibition [8] was 13.9% (inactive).
For `Cc1cc2ncn(N)c2cc1C`, the viability [1] was 99.5%, the Her2 level [2] was 84% (inactive) and the viability [3] was 99.5% (inactive). For the same molecule, the viability [4] was 101% (inactive), the viability [5] was 98.8% (inactive) and the differential viability (reversal) ([6]; H69AR cells + 2 uM doxorubicin) was 0.485% (inactive). For the same molecule, the viability [6, 9] was 98.3%, the viability [6, 10] was 98.8% and the inhibition [7] was -7.7% (inactive). For the same molecule, the inhibition [8] was 1.83% (inactive).
